The test system of one series is HUVEC. Put plainly: Cytotoxicity against human HUVEC cells assessed as reduction in cell viability at 10 uM incubated for 48 hrs by MTT assay. It counts as cell-based. In short, it runs like this: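 Cells plated at 3~5 × 10^3 per well and allowed 24 h before exposure to compound or DMSO (negative control) for 48 h. MTT was added for 4 h, formazan dissolved in DMSO and absorbance read at 490 nm. Inhibition was calculated relative to DMSO and blank.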
A general note: Tetrazolium assays rely on reduction of a dye to a coloured formazan, in cell work by metabolically active cells.

Series [1] in a line: Reversal of multidrug resistance activity in human A2780/CDDP cells assessed as potentiation of CDDP-induced cytotoxicity by measuring reversal ratio at 10 uM incubated for 48 hrs in presence of CDDP by MTT assay. It counts as functional. Put shortly:
(§1)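 Resistant cells were plated at 3~5 × 10^3 per well, given 24 h, then co-treated with test compound plus a range of anticancer drug concentrations (PTX for A2780/T, VCR for KB-VIN, cisplatin for A2780/CDDP) or DMSO for 48 h. Read-out was by MTT, 4 h at 37 °C, with absorbance at 490 nm. Reversal ratio = IC50 (drug alone) / IC50 (drug with compound).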

The nature of series [2]: Cytotoxicity against human T29 cells assessed as reduction in cell viability at 10 uM incubated for 48 hrs by MTT assay. The note with it: t29, 48 h. It counts as cell-based. Put shortly:
(§2)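 Cells plated at 3~5 × 10^3 per well and allowed 24 h before exposure to compound or DMSO (negative control) for 48 h. A2780/T and KB-VIN were grown in DMEM/F12 with 10% FBS, and HUVEC, HOSEC and T29 in RPMI-1640 with 10% FBS, all at 37 °C under 5% CO₂. MTT was added for 4 h, formazan dissolved in DMSO and absorbance read at 490 nm. Inhibition was calculated relative to DMSO and blank.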

A short description of series [3]: Reversal of multidrug resistance activity in P-gp overexpressing human A2780T cells assessed as potentiation of PTX-induced cytotoxicity by measuring reversal ratio at 10 uM incubated for 48 hrs in presence of paclitaxel by MTT assay. It counts as functional, A2780/Taxol. In short, it runs like this: as §1
A short description of series [4]: Cytotoxicity against human HOSEC cells assessed as reduction in cell viability at 10 uM incubated for 48 hrs by MTT assay. It counts as cell-based. Particulars: hose. Put shortly:
as §2

In the next series the test system is A2780/Taxol. Put plainly: Cytotoxicity against human A2780T cells assessed as reduction in cell viability at 10 uM incubated for 48 hrs by MTT assay. It counts as cell-based. In short, it runs like this:
as §2

Series [5] is described as follows: Reversal of multidrug resistance activity in P-gp overexpressing human KB-VIN cells assessed as potentiation of VCR-induced cytotoxicity by measuring reversal ratio at 10 uM incubated for 48 hrs in presence of VCR by MTT assay. It counts as functional. Put shortly:
as §1

The nature of series [6]: Cytotoxicity against human KB-VIN cells assessed as reduction in cell viability at 10 uM incubated for 48 hrs by MTT assay. It counts as cell-based. Put shortly: as §2

As for `CCOc1ccc2c(=O)cc(CC)oc2c1COC(=O)c1cc(OC)c(OC)cc1OC`, the Activity entry (with HUVEC; in series [2]; in series [4]; in the series with A2780/Taxol) was “Non-Toxic” throughout. In addition, the Ratio in series [1] is given as 0.88; in series [3], 457.
Take `CCc1cc(=O)c2ccc(OC)c(COC(=O)c3c(F)cccc3F)c2o1`: the Activity result (in the series on HUVEC; in series [2]; in series [4]; with A2780/Taxol) was “Non-Toxic” in each case. Besides, the Ratio in series [3] is listed as 43.
As for `CCc1cc(=O)c2ccc(OC)c(COC(=O)/C=C/c3ccccc3)c2o1`, the Activity entry (with HUVEC; in series [2]; in series [4]; in series [6]; in the series on A2780/Taxol) was “Non-Toxic” throughout. Also, the Ratio in series [5] turned out to be 343; in series [3], 427.
Regarding `CCc1cc(=O)c2ccc(OC(C)C)c(COC(=O)c3ccc(C#N)cc3)c2o1`, the Activity entry was “Non-Toxic” in the series with HUVEC, “Non-Toxic” in series [2], “Non-Toxic” in series [4] and “Toxic” in the series with A2780/Taxol. Also, the Ratio in series [3] was found to be 10.
As to `CCc1cc(=O)c2ccc(OC)c(COC(=O)c3ccc(C#N)cc3)c2o1`, the Activity entry in the series with HUVEC is “Non-Toxic”; in series [2] it was “Toxic”; in series [4] it was “Toxic”; in the series on A2780/Taxol it was “Non-Toxic”. For the same compound, the Ratio in series [3] was 8.
Take `CCc1cc(=O)c2ccc(OC)c(COC(=O)c3cccc(OC)c3)c2o1`: the Activity result (in the series on HUVEC; in series [2]; in series [4]; with A2780/Taxol) was “Non-Toxic” in each case. For the same compound, in series [3], the Ratio amounted to 147.
On to `CCc1cc(=O)c2ccc(OC)c(COC(=O)c3cccc(N(C)C)c3)c2o1`, for which the Activity result (in the series with HUVEC; in series [2]; in series [4]; in series [6]; with A2780/Taxol) was “Non-Toxic” each time. The Ratio in series [5] came to 234; in series [1], 0.81; in series [3], 484.
As for `CCc1cc(=O)c2ccc(OC)c(COC(=O)/C=C/c3ccc(Cl)cc3)c2o1`, the Activity entry (with HUVEC; in series [2]; in series [4]; in the series with A2780/Taxol) was “Non-Toxic” each time. The Ratio in series [3] was determined as 53.
Turning to `CCc1cc(=O)c2ccc(OC)c(COC(=O)c3ccc(C(C)(C)C)cc3)c2o1`, the Activity result in the series with HUVEC is listed as “Non-Toxic”; in series [2] it was “Non-Toxic”; in series [4] it was “Non-Toxic”; in the series on A2780/Taxol, “Toxic”. In series [3], the Ratio came to 158.
As for `CCc1cc(=O)c2ccc(OC)c(COC(=O)c3cc([N+](=O)[O-])ccc3Cl)c2o1`, the Activity entry (in the series on HUVEC; in series [2]; in series [4]; with A2780/Taxol) was “Non-Toxic” in each case. Moreover, the Ratio in series [3] worked out at 57.
With `CCc1cc(=O)c2ccc(OC)c(COC(=O)/C=C/c3ccc(OC)cc3)c2o1`, the Activity result with HUVEC is “Non-Toxic”; in series [2], “Toxic”; in series [4], “Toxic”; in series [6] it was “Non-Toxic”; in the series with A2780/Taxol, “Toxic”. Further, the Ratio in series [5] came out at 420; in series [3], 414.
For the compound `CCc1cc(=O)c2ccc(OC)c(COC(=O)Cc3cc(OC)c(OC)c(OC)c3)c2o1`, the Activity result is listed as “Non-Toxic” in the series with HUVEC, “Non-Toxic” in series [2], “Non-Toxic” in series [4] and “Toxic” with A2780/Taxol. The Ratio in series [3] is 54.
For the compound `CCc1cc(=O)c2ccc(OC)c(COC(=O)c3ccc(F)cc3)c2o1`, the Activity result (with HUVEC; in series [2]; in series [4]; with A2780/Taxol) was “Non-Toxic” throughout. Further, the Ratio in series [3] is 53.
As for `CCc1cc(=O)c2ccc(OC)c(COC(=O)c3ccccc3[N+](=O)[O-])c2o1`, the Activity entry (in the series on HUVEC; in series [2]; in series [4]; in the series on A2780/Taxol) was “Non-Toxic” in each case. For the same compound, the Ratio in series [3] amounted to 172.
Take `CCc1cc(=O)c2ccc(OC)c(COC(=O)Cc3ccc(Cl)cc3)c2o1`: the Activity result (in the series with HUVEC; in series [2]; in series [4]; in the series with A2780/Taxol) was “Non-Toxic” throughout. In addition, in series [3], the Ratio is listed as 89.
Regarding `CCc1cc(=O)c2ccc(OC)c(COC(=O)c3cc(OC)c(OC)cc3OC)c2o1`, the Activity result (in the series on HUVEC; in series [2]; in series [4]; in series [6]; with A2780/Taxol) was “Non-Toxic” throughout. Besides, the Ratio is recorded as 579 in series [5] and 284 in series [3].
For `CCc1cc(=O)c2ccc(OC)c(COC(=O)Cc3ccccc3C)c2o1`, the Activity entry (with HUVEC; in series [2]; in series [4]; in the series on A2780/Taxol) was “Non-Toxic” throughout. Further, the Ratio in series [3] amounted to 99.
Take `CCc1cc(=O)c2ccc(OC(C)C)c(COC(=O)c3cc(OC)c(OC)c(OC)c3)c2o1`: the Activity entry (in the series on HUVEC; in series [2]; in series [4]; with A2780/Taxol) was “Non-Toxic” each time. The Ratio in series [1] worked out at 0.99; in series [3] it was 503.
Consider `CCCCCc1ccc(C(=O)OCc2c(OC)ccc3c(=O)cc(CC)oc23)cc1`, for which the Activity result (in the series on HUVEC; in series [2]; in series [4]; in the series with A2780/Taxol) was “Non-Toxic” each time. Also, the Ratio in series [3] is listed as 173.
Turning to `CCc1cc(=O)c2ccc(OC)c(COC(=O)c3ccc(OC)c(OC)c3)c2o1`, the Activity entry is listed as “Non-Toxic” in the series on HUVEC; “Non-Toxic” in series [2]; “Non-Toxic” in series [4]; “Non-Toxic” in series [6]; “Toxic” with A2780/Taxol. Also, the results for the Ratio in series [5] and in series [3] were 105 and 260, respectively.
For `CCc1cc(=O)c2ccc(OC)c(COC(=O)c3ccccc3Br)c2o1`, the Activity entry in the series with HUVEC was “Non-Toxic”; in series [2], “Non-Toxic”; in series [4] it was “Non-Toxic”; in the series with A2780/Taxol, “Toxic”. Further, the Ratio in series [3] is recorded as 23.
Take `CCOc1ccc2c(=O)cc(CC)oc2c1COC(=O)c1ccc(C#N)cc1`: the Activity result in the series on HUVEC is on record as “Non-Toxic”; in series [2] it was “Non-Toxic”; in series [4] it was “Non-Toxic”; in the series on A2780/Taxol, “Toxic”. For the same compound, in series [3], the Ratio came out at 20.
Take `CCc1cc(=O)c2ccc(OC)c(COC(=O)c3ccc(Cl)cc3Cl)c2o1`: the Activity entry (in the series on HUVEC; in series [2]; in series [4]; in the series with A2780/Taxol) was “Non-Toxic” in each case. Also, in series [3], the Ratio was determined as 126.
`CCCc1ccc(C(=O)OCc2c(OC)ccc3c(=O)cc(CC)oc23)cc1`: the Activity result in the series with HUVEC is given as “Non-Toxic”; in series [2], “Non-Toxic”; in series [4], “Non-Toxic”; in the series with A2780/Taxol, “Toxic”. Besides, the Ratio in series [3] is 36.
`CCc1cc(=O)c2ccc(OC)c(COC(=O)c3ccc(Cl)c([N+](=O)[O-])c3)c2o1`: the Activity result is “Non-Toxic” in the series on HUVEC, “Toxic” in series [2], “Toxic” in series [4] and “Non-Toxic” with A2780/Taxol. In series [3], the Ratio was 14.
As to `CCc1cc(=O)c2ccc(OC)c(COC(=O)c3ccc(N)c(C)c3)c2o1`, the Activity result (with HUVEC; in series [2]; in series [4]; with A2780/Taxol) was “Non-Toxic” in each case. For the same compound, in series [3], the Ratio came to 177.

The values are drawn from ChEMBL document CHEMBL4706532, “New Seco-DSP derivatives as potent chemosensitizers” (Eur J Med Chem, 2020).
